Reference: ChEMBL document CHEMBL4251598, “Development of novel bis-pyrazole derivatives as antitumor agents with potent apoptosis induction effects and DNA damage” (Eur J Med Chem, 2018)
The source made the active and inactive calls.

Key:
SMMC-7721 [1] = assay: Induction of apoptosis in human SMMC7721 cells assessed as increase in cleaved caspase-3 expression at 0.2 to 3.2 uM after 72 hrs by Western blot analysis relative to control; format: functional, cell-based
Summary of the method: (§1)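 Sub-confluent SMMC-7721 cells treated with vehicle, compound or ADM at indicated concentrations for 72 h. Lysed on ice in NP-40/deoxycholate/SDS buffer with PMSF and leupeptin. Up to 50 µg protein run on SDS-PAGE, transferred to PVDF and probed with specific antibodies; ECL detection. Bands quantified by densitometry relative to β-actin, mean ± SD of three experiments.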

SMMC-7721 [2] = assay: Potency index, ratio of ADM IC50 to compound IC50 for human SMMC7721 cells; format: functional
SMMC-7721 [3] = assay: Induction of apoptosis in human SMMC7721 cells assessed as apoptotic cells at 0.8 uM after 72 hrs by FITC-Annexin-V/7AAD/propidium iodide staining based flow cytometry relative to control; format: functional
Summary of the method: (§2)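 SMMC-7721 cells cultured overnight, then treated in triplicate with 0.2, 0.8 or 3.2 μM, vehicle, or ADM (3.2 μM) for 72 h. Stained with annexin V and PI (methods section: APC-annexin V/7-AAD) for 15 min at room temperature. Mean ± SD of three independent experiments.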

Mus musculus [4] = assay: Acute toxicity in ICR mouse assessed as mouse mortality level at 200 to 312.5 mg/kg, ip measured on day 5 to 14 post dose; format: organism-based; settings: in vivo
Summary of the method: (§3)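 Female ICR mice, 10 per group, single intraperitoneal injection at 488.3, 390.6, 312.5, 250 or 200 mg/kg, or vehicle control. Survival, eating, drinking, body weight and activity were monitored for up to 14 days after dosing. MTD was defined as the highest dose giving no drug-related moribund state or death, with temporary body-weight loss within 20%. LD50 was calculated from mortality.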

SMMC-7721 [5] = assay: Induction of DNA double stranded breaks in human SMMC7721 cells assessed as increase in H2AX phosphorylation at S139 after 72 hrs by Western blot analysis; format: functional, cell-based
Summary of the method: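 SMMC-7721 cells treated with vehicle, compound at 0.2, 0.8 or 3.2 μM, or ADM for 72 h. Lysates immunoblotted for H2AX pS139, p-p53 (Ser15), total p53 and β-actin, with ECL detection. Signals quantified by densitometry relative to β-actin, mean ± SD of three experiments.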

Mus musculus [6] = assay: Acute toxicity in ICR mouse assessed as effect on eating behaviour at 200 mg/kg, ip measured up to 14 days post dose; format: organism-based; settings: in vivo, 336 h; summary of the method: as §3
[7] = Acute toxicity in ICR mouse assessed as survival at 312.5 mg/kg, ip measured on day 14; format: organism-based; settings: in vivo; summary of the method: as §3
HCT-116 [8] = assay: Antiproliferative activity against human HCT116 cells after 72 hrs by MTT assay; format: functional, cell-based; settings: HCT-116, 72 h
Summary of the method: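 Cells in DMEM with 10% FBS, 10^4 cells/mL, adhered overnight at 37 °C, 5% CO2. Treated in triplicate with a range of concentrations for 72 h. MTT (5 mg/mL solution) added for the last 4 h, formazan dissolved in DMSO, absorbance read at 570 nm. IC50 calculated from percent inhibition. Mean ± SD of three independent experiments.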

Mus musculus [9] = assay: Acute toxicity in ICR mouse assessed as effect on body weight at 200 mg/kg, ip measured up to 14 days post dose; format: organism-based; settings: in vivo, 336 h; summary of the method: as §3
[10] = Acute toxicity in ICR mouse at 200 to 488.3 mg/kg, ip; format: organism-based; settings: in vivo; summary of the method: as §3
SMMC-7721 [11] = assay: Induction of apoptosis in human SMMC7721 cells assessed as reduction in Bcl2 expression after 72 hrs by Western blot analysis; format: functional, cell-based; summary of the method: as §1
Mus musculus [12] = assay: Toxicity in BALB/c mouse xenografted with human SMMC7721 cells assessed as effect on body weight at 15 to 30 mg/kg, ip measured after 19 days; format: organism-based; settings: in vivo, 456 h
Summary of the method: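 Female BALB/c nude mice, 5-6 weeks old, inoculated subcutaneously with 10^6 SMMC-7721 cells. At 50-100 mm³ tumours, mice were randomized to ip compound (15 or 30 mg/kg), ADM (15 mg/kg) or vehicle, n = 6 per group. Caliper volume ½(L×W²) measured every 3 days to day 19, with body weight monitored. Tumours excised and weighed at the end.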

SMMC-7721 [13] = assay: Induction of apoptosis in human SMMC7721 cells assessed as apoptotic cells after 72 hrs by FITC-Annexin-V/7AAD/propidium iodide staining based flow cytometry; format: functional, cell-based; summary of the method: as §2
[14] = Acute toxicity in ICR mouse assessed as survival at 200 mg/kg, ip measured on day 14; format: organism-based; settings: in vivo; summary of the method: as §3
Mus musculus [15] = assay: Acute toxicity in ICR mouse assessed as mouse mortality level at 312.5 mg/kg, ip measured on day 3 post dose; format: organism-based; settings: in vivo; summary of the method: as §3
HCT-116 [16] = assay: Potency index, ratio of 5-FU IC50 to compound IC50 for human HCT116 cells; format: functional

COc1ccc(Oc2c(/C=N\OCc3c(Cl)c(-c4ccc(Cl)cc4)nn3C)c(C)nn2C)cc1
Activity (SMMC-7721 [1]): Active
Ratio IC50 (SMMC-7721 [2]): 2 - 3
Activity (SMMC-7721 [3]): 49.2%
Activity (Mus musculus [4]): Non-Toxic
Activity (SMMC-7721 [5]): Dose-dependent effect
Activity (Mus musculus [6]): Non-Toxic
survival at 14 day [7]: 60%
IC50 (HCT-116 [8]): 1260 nM
Activity (Mus musculus [9]): Non-Toxic
LD50 [10]: 350 mg/kg
Activity (SMMC-7721 [11]): Dose-dependent effect
Activity (Mus musculus [12]): Non-Toxic
Activity (SMMC-7721 [13]): Dose-dependent effect
survival at 14 day [14]: 100%
Activity (Mus musculus [15]): Non-Toxic
Ratio IC50 (HCT-116 [16]): 17 - 50
